From ChEMBL document CHEMBL1795332, “Renin inhibitors for the treatment of hypertension: design and optimization of a novel series of pyridone-substituted piperidines” (Bioorg Med Chem Lett, 2011)

Columns and labels:
Renin [1] = target: T1, Renin (Homo sapiens, UniProt P00797); experiment: Inhibition of human recombinant renin using Q-FRET substrate after 3 hrs by fluorescence assay
T1 sequence (P00797 whole entry): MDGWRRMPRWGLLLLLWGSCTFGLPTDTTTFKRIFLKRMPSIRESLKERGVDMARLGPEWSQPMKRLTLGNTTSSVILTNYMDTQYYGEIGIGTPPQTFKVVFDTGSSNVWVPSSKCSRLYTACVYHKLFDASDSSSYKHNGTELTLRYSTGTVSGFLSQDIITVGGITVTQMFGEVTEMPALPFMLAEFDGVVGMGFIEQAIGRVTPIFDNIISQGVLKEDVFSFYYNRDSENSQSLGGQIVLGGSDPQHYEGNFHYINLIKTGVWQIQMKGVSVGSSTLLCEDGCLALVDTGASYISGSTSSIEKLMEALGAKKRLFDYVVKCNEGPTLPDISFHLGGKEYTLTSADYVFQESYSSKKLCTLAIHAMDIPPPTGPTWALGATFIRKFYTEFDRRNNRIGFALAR

[2] = Oral bioavailability in Sprague-Dawley rat at 20 mg/kg; format: ADME, organism-based; details: in vivo
Renin [3] = target: T1, Renin; experiment: Inhibition of renin in human plasma using Q-FRET substrate pretreated for 10 mins before substrate addition measured after 1 hr
[4] = target: Voltage-gated inwardly rectifying potassium channel KCNH2 (Homo sapiens, UniProt Q12809); experiment: Inhibition of human ERG
CYP3A4 [5] = target: T2, CYP3A4 (Homo sapiens, UniProt P08684); experiment: Time dependent inhibition of CYP3A4 assessed as conversion of testosterone to 6-beta-hydroxytestosterone at 10 uM relative to control; format: ADME; details: probe testosterone
Outline: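 Rate of CYP3A4 conversion of testosterone (250 μM) to 6-β-hydroxytestosterone measured before and after a 30 min incubation with compound at 10 μM (in DMSO). Difference expressed as % loss.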

CYP3A4 [6] = target: T2, CYP3A4; experiment: Reversible inhibition of CYP3A4 assessed as conversion of testosterone to 6-beta-hydroxytestosterone at 10 uM relative to control; format: ADME; details: probe testosterone

T2 sequence (P08684 whole entry): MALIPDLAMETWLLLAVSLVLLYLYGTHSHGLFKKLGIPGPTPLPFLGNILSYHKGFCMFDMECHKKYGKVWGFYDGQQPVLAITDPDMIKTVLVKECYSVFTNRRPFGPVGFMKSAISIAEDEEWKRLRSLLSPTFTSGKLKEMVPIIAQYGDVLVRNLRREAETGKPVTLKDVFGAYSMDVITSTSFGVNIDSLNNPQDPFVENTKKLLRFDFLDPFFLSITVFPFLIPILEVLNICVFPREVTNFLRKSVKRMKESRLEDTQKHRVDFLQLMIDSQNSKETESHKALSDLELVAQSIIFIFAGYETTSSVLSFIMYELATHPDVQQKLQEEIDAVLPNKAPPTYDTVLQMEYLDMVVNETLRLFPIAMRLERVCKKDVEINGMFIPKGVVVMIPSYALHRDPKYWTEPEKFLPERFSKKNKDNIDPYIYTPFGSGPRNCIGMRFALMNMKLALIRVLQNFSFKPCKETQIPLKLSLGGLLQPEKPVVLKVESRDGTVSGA
Voltage-gated inwardly rectifying potassium channel KCNH2, sequence (Q12809 whole entry): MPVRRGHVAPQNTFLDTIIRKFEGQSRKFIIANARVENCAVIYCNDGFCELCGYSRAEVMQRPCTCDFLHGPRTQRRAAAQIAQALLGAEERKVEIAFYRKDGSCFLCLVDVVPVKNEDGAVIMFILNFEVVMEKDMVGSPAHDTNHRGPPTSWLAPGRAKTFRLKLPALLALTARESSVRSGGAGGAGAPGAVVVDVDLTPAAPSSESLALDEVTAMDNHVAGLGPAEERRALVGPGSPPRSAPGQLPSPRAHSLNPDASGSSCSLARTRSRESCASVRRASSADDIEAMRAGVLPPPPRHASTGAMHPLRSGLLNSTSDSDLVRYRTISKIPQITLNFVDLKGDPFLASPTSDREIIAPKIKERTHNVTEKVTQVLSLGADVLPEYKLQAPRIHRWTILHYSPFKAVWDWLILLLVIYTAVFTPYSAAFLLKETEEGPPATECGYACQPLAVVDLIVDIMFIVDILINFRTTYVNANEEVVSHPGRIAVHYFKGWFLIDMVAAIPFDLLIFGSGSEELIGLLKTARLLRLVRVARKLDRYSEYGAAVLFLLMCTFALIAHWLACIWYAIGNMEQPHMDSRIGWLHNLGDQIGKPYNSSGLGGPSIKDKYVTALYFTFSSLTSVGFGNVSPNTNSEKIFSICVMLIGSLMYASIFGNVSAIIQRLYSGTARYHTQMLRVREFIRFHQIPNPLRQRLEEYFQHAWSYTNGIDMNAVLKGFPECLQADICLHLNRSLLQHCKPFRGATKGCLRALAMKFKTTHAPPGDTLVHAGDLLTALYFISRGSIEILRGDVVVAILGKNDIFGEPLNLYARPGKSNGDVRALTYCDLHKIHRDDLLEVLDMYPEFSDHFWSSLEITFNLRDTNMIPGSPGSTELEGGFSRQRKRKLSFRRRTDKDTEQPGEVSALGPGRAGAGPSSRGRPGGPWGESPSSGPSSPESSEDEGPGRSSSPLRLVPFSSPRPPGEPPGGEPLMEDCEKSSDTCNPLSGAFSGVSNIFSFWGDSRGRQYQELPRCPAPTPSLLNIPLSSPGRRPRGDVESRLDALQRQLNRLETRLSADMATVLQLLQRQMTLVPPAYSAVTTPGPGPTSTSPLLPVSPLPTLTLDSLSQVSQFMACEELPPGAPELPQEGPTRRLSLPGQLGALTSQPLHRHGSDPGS

IC50 (Renin [1]) | bioavailability [2] | IC50 (Renin [3]) | inhibition at 10 µM (CYP3A4 [5]) | activity % at 10 µM (CYP3A4 [6]) | SMILES | Ki [4]
20 nM | 23% | 42 nM | 37% | 61% | Cn1ccc([C@H]2CCNC[C@@H]2C(=O)N(Cc2cccc(Cl)c2Cl)C2CC2)cc1=O | 13 µM
200 nM | 1% | 460 nM | 5% | 70% | CCn1ccc([C@H]2CCNC[C@@H]2C(=O)N(Cc2cc(CCCOC)cc(OCCOC)c2)C2CC2)cc1=O | > 29 µM
1.4 nM | 1% | 3 nM | 13% | 95% | COCCCc1cc(CN(C(=O)[C@H]2CNCC[C@@H]2c2ccn(C)c(=O)c2)C2CC2)c2ccccc2n1 | > 29 µM
13 nM | 1% | 39 nM | 5% | 100% | COCCCc1cc(CN(C(=O)[C@H]2CNCC[C@@H]2c2cc(=O)n(C)c3ccccc23)C2CC2)cc(OCCOC)c1 | 28 µM
150 nM | – | 580 nM | 0% | 33% | COCCCc1cc(CN(C(=O)[C@H]2CNCC[C@@H]2c2ccccc2)C2CC2)cc(OCCOC)c1 | 7.2 µM
25 nM | 0% | 80 nM | 0% | 41% | COCCCc1cc(CN(C(=O)[C@H]2CNCC[C@@H]2c2cc(=O)n(C)c(C)c2C)C2CC2)cc(OCCOC)c1 | > 29 µM
45 nM | 61% | 140 nM | 9% | 75% | COCCCc1cc(CN(C(=O)[C@H]2CNCC[C@@H]2c2cccnc2)C2CC2)cc(OCCOC)c1 | > 29 µM
4.9 nM | 7% | 10 nM | 20% | 55% | Cn1ccc([C@H]2CCNC[C@@H]2C(=O)N(Cc2cc(CCCC#N)cc(Cl)c2Cl)C2CC2)cc1=O | 8.4 µM
– | 27% | – | 27% | 9% | COCCCc1cc(CN(C(=O)[C@H]2CNCC[C@@H]2c2ccc(OCCOc3c(Cl)cc(C)cc3Cl)cc2)C2CC2)cc(OCCOC)c1 | 0.8 µM
18 nM | 8% | 81 nM | 0% | 23% | COCCCc1cc(CN(C(=O)[C@H]2CNCC[C@@H]2c2ccn(C)c(=O)c2)C2CC2)cc(-c2ccccc2)c1 | –
7.1 nM | 1% | 26 nM | 0% | 71% | COCCNc1cc(Cl)c(Cl)c(CN(C(=O)[C@H]2CNCC[C@@H]2c2ccn(C)c(=O)c2)C2CC2)c1 | 18 µM
1.7 nM | 15% | 3.5 nM | 45% | 15% | COCCCc1cc(Br)cc(CN(C(=O)[C@H]2CNCC[C@@H]2c2ccn(C)c(=O)c2)C2CC2)c1 | –
4.5 nM | 0% | 9 nM | 0% | 97% | CC(=O)NCCc1cc(Cl)c(Cl)c(CN(C(=O)[C@H]2CNCC[C@@H]2c2ccn(C)c(=O)c2)C2CC2)c1 | > 29 µM
8 nM | 14% | 25 nM | 29% | – | COCCCc1ccc(Cl)c(CN(C(=O)[C@H]2CNCC[C@@H]2c2ccn(C)c(=O)c2)C2CC2)c1 | –
– | 3% | – | 0% | 78% | COCCCc1cc(CN(C(=O)[C@H]2CNCC[C@@H]2c2ccn(C)c(=O)c2)C2CC2)cc(OCCOC)c1 | > 29 µM
2 nM | 20% | 8 nM | 4% | – | COCCCc1cc(CN(C(=O)[C@H]2CNCC[C@@H]2c2cc(=O)n(C)c3cc(Cl)ccc23)C2CC2)cc(OCCOC)c1 | –
